Results reported in ChEMBL document CHEMBL2385045, “Discovery of novel 4-(2-fluorophenoxy)quinoline derivatives bearing 4-oxo-1,4-dihydrocinnoline-3-carboxamide moiety as c-Met kinase inhibitors” (Bioorg Med Chem, 2013).

Key:
HT-29 = experiment: Cytotoxicity against c-Met-dependent human HT-29 cells assessed as growth inhibition after 72 hrs by MTT assay; conditions: HT-29, 72 h
A549 = experiment: Cytotoxicity against c-Met-dependent human A549 cells assessed as growth inhibition after 72 hrs by MTT assay; conditions: A549, 72 h
MKN-45 = experiment: Cytotoxicity against c-Met-dependent human MKN45 cells assessed as growth inhibition after 72 hrs by MTT assay; conditions: MKN-45, 72 h
SMMC-7721 = experiment: Cytotoxicity against c-Met-dependent human SMMC7721 cells assessed as growth inhibition after 72 hrs by MTT assay; assay type: functional, cell-based; conditions: SMMC-7721, 72 h
In short: (§1)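 Cells grown in MEM with 10% FBS. About 4×10³ cells/well were seeded and incubated 24 h at 37 °C, 5% CO₂, then exposed to compound for 72 h. MTT was added (terminal 5 µg/mL) for 4 h at 37 °C, and formazan was dissolved in DMSO. IC50 is the mean of three determinations.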

[1] = Cytotoxicity against c-Met-dependent human U87MG cells assessed as growth inhibition after 72 hrs by MTT assay; assay type: functional, cell-based, U-87MG ATCC; conditions: U-87 MG; in short: as §1
[2] = Cytotoxicity against c-Met-independent human H460 cells assessed as growth inhibition after 72 hrs by MTT assay; conditions: NCI-H460, 72 h
[3] = target: T1, Hepatocyte growth factor receptor (Homo sapiens, UniProt P08581); experiment: Inhibition of c-Met (unknown origin)
In short: (§2)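 HTRF kinase assay on plates precoated with 20 µg/mL poly(Glu,Tyr) 4:1. ATP (10 mM solution) in 50 mM HEPES pH 7.0 buffer with DTT, MgCl₂, MnCl₂ and 0.1% NaN₃. Compound in 1% DMSO; reaction started with purified kinase and run 30 min at 25 °C. Inhibition relative to enzyme and no-enzyme controls; IC50 from the inhibition curves.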

[4] = target: Mast/stem cell growth factor receptor Kit (Homo sapiens, UniProt P10721); experiment: Inhibition of c-Kit (unknown origin) using poly (Glu, Tyr) 4:1 as substrate after 30 mins by HTRF assay
In short: as §2, with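 “°C. Stopped with Streptavidin-XL665 plus TK antibody cryptate and read at 320/615.” for “°C.”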

[5] = target: Epidermal growth factor receptor (Homo sapiens, UniProt P00533); experiment: Inhibition of EGFR (unknown origin) using poly (Glu, Tyr) 4:1 as substrate after 30 mins by HTRF assay
In short: as §2, with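 “°C. Stopped with Streptavidin-XL665 plus TK antibody cryptate and read at 320/615.” for “°C.”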

[6] = target: Platelet-derived growth factor receptor alpha (Homo sapiens, UniProt P16234); experiment: Inhibition of PDGFRalpha (unknown origin) using poly (Glu, Tyr) 4:1 as substrate after 30 mins by HTRF assay
In short: as §2, with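 “°C. Stopped with Streptavidin-XL665 plus TK antibody cryptate and read at 320/615.” for “°C.”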

[7] = target: T2, Vascular endothelial growth factor receptor 2 (Homo sapiens, UniProt P35968); experiment: Inhibition of VEGFR-2 (unknown origin) using poly (Glu, Tyr) 4:1 as substrate after 30 mins by HTRF assay
In short: as §2, with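 “°C. Stopped with Streptavidin-XL665 plus TK antibody cryptate and read at 320/615.” for “°C.”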

[8] = target: T3, Receptor-type tyrosine-protein kinase FLT3 (Homo sapiens, UniProt P36888); experiment: Inhibition of Flt-3 (unknown origin) using poly (Glu, Tyr) 4:1 as substrate after 30 mins by HTRF assay
T3 sequence (P36888 whole entry): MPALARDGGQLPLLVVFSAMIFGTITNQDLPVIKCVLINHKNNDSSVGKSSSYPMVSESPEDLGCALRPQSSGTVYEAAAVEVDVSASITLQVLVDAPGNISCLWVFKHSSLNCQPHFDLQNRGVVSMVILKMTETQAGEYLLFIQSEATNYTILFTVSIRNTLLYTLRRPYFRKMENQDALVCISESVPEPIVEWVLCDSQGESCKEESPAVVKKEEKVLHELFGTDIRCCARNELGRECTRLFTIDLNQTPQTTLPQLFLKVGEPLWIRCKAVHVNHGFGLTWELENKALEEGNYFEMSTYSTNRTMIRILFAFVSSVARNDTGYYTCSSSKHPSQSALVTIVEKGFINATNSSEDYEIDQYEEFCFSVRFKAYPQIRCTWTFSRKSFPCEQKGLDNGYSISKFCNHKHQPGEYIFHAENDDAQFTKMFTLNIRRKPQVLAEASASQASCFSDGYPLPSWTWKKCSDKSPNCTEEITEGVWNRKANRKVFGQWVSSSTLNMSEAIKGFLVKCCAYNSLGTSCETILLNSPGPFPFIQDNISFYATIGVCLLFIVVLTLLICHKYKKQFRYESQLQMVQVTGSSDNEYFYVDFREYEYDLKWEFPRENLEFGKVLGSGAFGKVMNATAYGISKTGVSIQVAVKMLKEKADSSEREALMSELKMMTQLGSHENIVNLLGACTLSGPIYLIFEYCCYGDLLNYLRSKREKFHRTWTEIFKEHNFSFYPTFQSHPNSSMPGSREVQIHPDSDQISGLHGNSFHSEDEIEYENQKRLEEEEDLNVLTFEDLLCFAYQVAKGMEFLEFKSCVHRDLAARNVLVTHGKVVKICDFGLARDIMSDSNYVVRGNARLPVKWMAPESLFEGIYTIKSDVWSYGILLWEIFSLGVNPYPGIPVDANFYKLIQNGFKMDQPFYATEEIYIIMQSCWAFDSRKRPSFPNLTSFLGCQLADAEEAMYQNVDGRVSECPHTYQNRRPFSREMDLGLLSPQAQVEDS
In short: as §2, with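 “°C. Stopped with Streptavidin-XL665 plus TK antibody cryptate and read at 320/615.” for “°C.”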

[9] = target: T1, Hepatocyte growth factor receptor; experiment: Inhibition of c-Met (unknown origin) using poly (Glu, Tyr) 4:1 as substrate after 30 mins by HTRF assay
[10] = target: T1, Hepatocyte growth factor receptor; experiment: Inhibition of wild type GST-tagged c-Met kinase domain (1058 to 1365) (unknown origin) expressed in Sf9 cells by HTRF assay
[11] = target: T2, Vascular endothelial growth factor receptor 2; experiment: Inhibition of VEGFR-2 (unknown origin)

Row | Compound | IC50 (HT-29) [nM] | IC50 (A549) [nM] | IC50 (MKN-45) [nM] | IC50 (SMMC-7721) [nM] | IC50 [1] [nM] | IC50 [2] [nM] | IC50 [3] [nM] | IC50 [4] [nM] | IC50 [5] [nM] | IC50 [6] [nM] | IC50 [7] [nM] | IC50 [8] [nM] | IC50 [9] [nM] | IC50 [10] [nM] | IC50 [11] [nM]
1 | COc1cc2c(Oc3ccc(NC(=O)c4nn(-c5ccccc5)c5ccccc5c4=O)cc3F)ccnc2cc1OCCCN1CCOCC1 | 1170 | 570 | 960 | 1130 | 1460 | 690 | – | – | – | – | – | – | – | – | –
2 | COc1cc2c(Oc3ccc(NC(=O)c4nn(-c5ccccc5Cl)c5ccccc5c4=O)cc3F)ccnc2cc1OCCCN1CCOCC1 | 240 | 30 | 10 | 920 | 1690 | 10 | – | – | – | – | – | – | – | – | –
3 | COc1cc2c(Oc3ccc(NC(=O)c4nn(-c5ccccc5C(F)(F)F)c5ccccc5c4=O)cc3F)ccnc2cc1OCCCN1CCOCC1 | 510 | 60 | 20 | 840 | 1480 | 80 | – | – | – | – | – | – | – | – | –
4 | COc1cc2c(Oc3ccc(-c4cnc(Nc5ccccc5)n(C)c4=O)cc3F)ccnc2cc1OCCCN1CCOCC1 | – | – | – | – | – | – | 4.9 | – | – | – | – | – | – | – | –
5 | COc1cc2c(Oc3ccc(NC(=O)c4nn(-c5ccccc5F)c5ccccc5c4=O)cc3F)ccnc2cc1OCCCN1CCC(C)CC1 | 780 | 330 | 580 | 950 | 1210 | 290 | – | – | – | – | – | – | – | – | –
6 | COc1cc2c(Oc3ccc(NC(=O)c4nn(-c5ccc(F)cc5)c5ccccc5c4=O)cc3F)ccnc2cc1OCCCN1CCC(C)CC1 | 460 | 150 | 170 | 930 | 1120 | 890 | – | – | – | – | – | – | – | – | –
7 | COc1cc2c(Oc3ccc(NC(=O)c4nn(-c5c(Cl)cccc5Cl)c5ccccc5c4=O)cc3F)ccnc2cc1OCCCN1CCC(C)CC1 | 920 | 400 | 360 | 820 | 1040 | 650 | – | – | – | – | – | – | – | – | –
8 | COc1cc2c(Oc3ccc(NC(=O)c4nn(-c5ccc(Cl)c(C(F)(F)F)c5)c5ccccc5c4=O)cc3F)ccnc2cc1OCCCN1CCC(C)CC1 | 490 | 240 | 140 | 370 | 540 | 110 | – | – | – | – | – | – | – | – | –
9 | COc1cc2c(Oc3ccc(NC(=O)c4nn(-c5ccccc5C(F)(F)F)c5ccccc5c4=O)cc3F)ccnc2cc1OCCCN1CCCC1 | 110 | 35 | 22 | 250 | 350 | 55 | – | 3.9 | > 10000 | 27.3 | 15.4 | 8.5 | 0.59 | – | –
10 | COc1cc2c(Oc3ccc(NC(=O)c4nn(-c5cccc(C(F)(F)F)c5)c5ccccc5c4=O)cc3F)ccnc2cc1OCCCN1CCCC1 | 780 | 300 | 190 | 630 | 850 | 1040 | – | – | – | – | – | – | – | – | –
11 | COc1cc2c(Oc3ccc(NC(=O)c4nn(-c5ccc(F)c(F)c5)c5ccccc5c4=O)cc3F)ccnc2cc1OCCCN1CCCC1 | 1120 | 260 | 350 | 590 | 1060 | 640 | – | – | – | – | – | – | – | – | –
12 | COc1cc2c(Oc3ccc(NC(=O)c4nn(-c5c(Cl)cccc5Cl)c5ccccc5c4=O)cc3F)ccnc2cc1OCCCN1CCCC1 | 1050 | 350 | 350 | 840 | 1250 | 370 | – | – | – | – | – | – | – | – | –
13 | COc1cc2c(Oc3ccc(NC(=O)c4nn(-c5ccccc5Cl)c5ccccc5c4=O)cc3F)ccnc2cc1OCCCN1CCCCC1 | 260 | 43 | 50 | 420 | 490 | 73 | – | – | – | – | – | – | – | – | –
14 | COc1cc2c(Oc3ccc(NC(=O)c4nn(-c5ccccc5C(F)(F)F)c5ccccc5c4=O)cc3F)ccnc2cc1OCCCN1CCCCC1 | 560 | 55 | 27 | 1350 | 1160 | 81 | – | – | – | – | – | – | – | – | –
15 | COc1cc2c(Oc3ccc(NC(=O)c4nn(-c5cccc(C(F)(F)F)c5)c5ccccc5c4=O)cc3F)ccnc2cc1OCCCN1CCCCC1 | 560 | 310 | 270 | 330 | 1620 | 1030 | – | – | – | – | – | – | – | – | –
16 | COc1cc2c(Oc3ccc(NC(=O)c4nn(-c5ccc(Cl)cc5)c5ccccc5c4=O)cc3F)ccnc2cc1OCCCN1CCCCC1 | 2120 | 200 | 230 | 330 | 1620 | 640 | – | – | – | – | – | – | – | – | –
17 | COc1cc2c(Oc3ccc(NC(=O)c4nn(-c5ccc(Br)cc5)c5ccccc5c4=O)cc3F)ccnc2cc1OCCCN1CCCCC1 | 1140 | 530 | 450 | 840 | 1600 | 400 | – | – | – | – | – | – | – | – | –
18 | COc1cc2c(Oc3ccc(-c4cnc(Cc5ccccc5)n(C)c4=O)cc3F)ccnc2cc1OCCCN1CCOCC1 | – | – | – | – | – | – | – | – | – | – | – | – | – | 8.9 | –
19 | COc1cc2c(Oc3ccc(NC(=O)N4CCN(c5ccccc5)C4=O)cc3F)ccnc2cc1OCCCN1CCOCC1 | – | – | – | – | – | – | – | – | – | – | – | – | – | – | 30
